# A3A deaminase = human APOBEC3A DNA deaminase inhibition. P31941. inhibition, % at 20 µM. hit rate 0.41% among 330,000. AID 493011. recombinant A3A, FAM/TAMRA ssDNA deamination fluorescence;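 active = at least 40% inhibition at 20 µM here, with at most 30% in a related deaminase screen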;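 also: plate controls were A3A with DMSO for no effect and wells lacking A3A enzyme for full effect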
# Arrestin-AP2 inh = inhibitors of human beta-arrestin and AP2 interaction | AID 504490 | hit rate 0.31% among 340,000 | inhibition, % at 10 µM | FITC-arrestin peptide / GST-AP2 beads, flow cytometry; AP2 beta2 appendage carries R879A mutation;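 active = inhibition above a set limit, near 3 SD of compounds lacking own fluorescence, cut at about 54% in these data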;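 also: plate controls were DMSO wells for no effect and 5 µM unlabelled arrestin peptide for full effect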
#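 System: GST-AP2 R879A glutathione beads. Medium: PBS with 0.05% Tween 20 and 0.1% BSA. Also added: FITC-arrestin peptide, 50 nM. Incubation: 12 min plus 1 h, RT. Measured by: high-throughput flow cytometry of beads, ex 488, em 535 nm. Evaluation: percent drop in bead-associated FITC signal.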
# APOBEC3G inh = inhibitors of human APOBEC3G DNA deaminase. recombinant A3G, ssDNA deamination FAM/TAMRA fluorescence. inhibition, % at 20 µM. hit rate 0.28% among 330,000;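 active = inhibition of at least 40% at 20 µM, with no more than 30% in the related APOBEC3A deaminase screen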;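 also: plate controls were DMSO wells with A3G for no effect and wells lacking A3G enzyme for full effect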
# PolyA inh = blocks polyadenylation in yeast reporter cells | S. cerevisiae SKY197-pL101 polyadenylation reporter, beta-gal luminescence; efflux-impaired pdr1/pdr3 knockout yeast; score 100 = 6 SD above DMSO | activity score, % at 12 µM | hit rate 0.02% among 300,000 | AID 1875;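 active = lowest replicate activity score at least 50, where 100 means six control SD above control mean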;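 also: yeast exposed to compound for 9 h at 30 °C; higher score means more reporter readthrough which indicates perturbed polyadenylation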
# AHR act = human AHR activation | activation, % at 5 µM | AHR-responsive luciferase reporter cells, luminescence | hit rate 2.5% among 320,000; in the data active = activation above about 47%;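 also: 0% = vehicle wells and 100% = reference agonist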
# Target sequence (P35869 whole entry, looked up): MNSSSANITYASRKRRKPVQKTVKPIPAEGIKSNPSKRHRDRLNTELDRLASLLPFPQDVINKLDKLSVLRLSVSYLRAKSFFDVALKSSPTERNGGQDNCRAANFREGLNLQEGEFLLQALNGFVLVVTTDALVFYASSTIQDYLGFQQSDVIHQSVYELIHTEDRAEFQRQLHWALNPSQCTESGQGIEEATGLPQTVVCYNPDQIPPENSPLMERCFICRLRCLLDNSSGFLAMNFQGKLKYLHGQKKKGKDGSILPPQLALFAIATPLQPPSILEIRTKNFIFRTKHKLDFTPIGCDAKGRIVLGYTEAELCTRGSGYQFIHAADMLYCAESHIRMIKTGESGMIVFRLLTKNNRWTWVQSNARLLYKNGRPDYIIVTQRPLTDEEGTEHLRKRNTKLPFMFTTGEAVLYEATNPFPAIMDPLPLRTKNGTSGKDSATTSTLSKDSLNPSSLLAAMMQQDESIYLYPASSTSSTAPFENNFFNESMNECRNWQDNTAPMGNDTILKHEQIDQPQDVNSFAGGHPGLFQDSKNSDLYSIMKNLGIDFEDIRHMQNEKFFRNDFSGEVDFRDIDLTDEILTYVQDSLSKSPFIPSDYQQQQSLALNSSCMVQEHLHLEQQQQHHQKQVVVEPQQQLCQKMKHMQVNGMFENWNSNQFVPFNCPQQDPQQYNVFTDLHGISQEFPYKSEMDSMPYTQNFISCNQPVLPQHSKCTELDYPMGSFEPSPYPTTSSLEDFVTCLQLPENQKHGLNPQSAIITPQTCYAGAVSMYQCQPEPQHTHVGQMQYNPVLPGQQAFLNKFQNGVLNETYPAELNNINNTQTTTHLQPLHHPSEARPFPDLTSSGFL
# UCH37 DUB inh = inhibitors of human deubiquitinating enzyme UCH37 | Q9Y5K5 | purified proteasome/UCH37, Ub-AMC cleavage fluorescence | inhibition, % (concentration not given with the values) | hit rate 0.33% among 330,000 | AID 588478;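 active = mean inhibition over replicate wells above about 20%, limit read from the data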;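 also: 0% = compound-free wells with enzyme and 100% = wells lacking proteasome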
#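 Material: human UCH37 enzyme supplied as purified proteasome complex. Measure: % inhibition of Ub-AMC cleavage fluorescence. Medium: pH 7.4 Tris-HCl (50 mM) with ovalbumin, ATP-MgCl2, DTT. Times: 30 min preincubation with enzyme, 25 min cleavage at room temperature. Detection: AMC fluorescence intensity at 355/460 nm.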
# An asterisk follows results filed as active; i = inactive; x = no result given. Compounds with a hit are over-represented: about 3.4% of the library has one in this group of screens.
SMILES,A3A deaminase,Arrestin-AP2 inh,APOBEC3G inh,PolyA inh,AHR act,UCH37 DUB inh
Cc1ccc2c(C(=O)CSc3ccccc3)c(C)[nH]c2c1,3,3,-2,-24,58*,6
Cc1ccccc1N=Nc1c(C)[nH]n(-c2ccccc2)c1=O,x,x,x,x,x,8
CCn1nc(NC(=O)c2ccccn2)c2cc3cc(C)ccc3nc21,2,37,0,-16,71*,-40
CN(Cc1ccccc1)c1nc(N)c([N+](=O)[O-])c(Nc2cccc(F)c2)n1,-2,5,-9,14,48*,8
CC(=NNc1ccc(C(=O)O)cc1)c1ccc(S(=O)(=O)NCc2ccco2)cc1,x,x,x,x,x,19
CCOC(=O)c1cc(C)sc1N=CC1=C(O)CCCC1=O,x,x,x,x,x,5
O=C(CCC(=O)Nc1ccccc1)NN=C/C=C/c1ccccc1,x,x,x,x,x,5
Cc1cc(/C=C(\C#N)C(=O)Nc2ccccc2F)c(C)[nH]1,4,3,0,-4,66*,-128
CCn1c(NCc2ccc3c(c2)OCO3)nc2ccccc21,-1,1,1,1,69*,1
CC(=O)Nc1ccc(S(=O)(=O)Nc2nc3ccccc3nc2N2CCc3ccccc3C2)cc1,-2,0,-4,4,54*,-1
CCCc1ccc(NC(=O)C2CCCN(c3cnccn3)C2)cc1 (configuration not stated),-1,19,0,-7,48*,-39
CCC(=O)Nc1ccc(NC(=S)Nc2ccccc2)cc1,3,-5,1,3,0,1
COc1ccccc1N/C=C(\C#N)c1nc2ccccc2[nH]1,-3,6,-6,-10,70*,x
Nc1c2c(nc3ccc(Br)cc13)N(Cc1ccccc1)CC2,-2,6,-2,-5,50*,1
CCOC(=O)Cc1cc(-c2ccccc2)nc2ccc3ccccc3c12,-3,11,-3,-18,93*,-10
O=S(=O)(N=C(c1ccccc1)N1CCCCC1)c1ccccc1,x,x,x,x,x,1
Nc1c(C(=O)c2ccc(Cl)cc2)sc2nc3c(cc12)CCC3,7,27,1,-27,53*,-5
Fc1ccc(-c2noc(-c3ccc4c(c3)CCO4)n2)cc1,3,2,1,6,62*,0
CC(=O)Nc1ccc(SC[C@H](CC(C)C)N2CCN(CCc3ccccc3)CCC2=O)cc1,-8,0,-12,0,48*,0
Cc1ccc2c(c1)c1c3n2CCN(CC#N)C3CCC1 (configuration not stated),-6,-12,-3,-8,44,x
Cc1nn(-c2ccc(F)cc2)c2nc(N)c(C#N)c(-c3cccs3)c12,-1,1,-5,-20,65*,-29
Cc1nc(Nc2ccccc2F)c2oc3ccccc3c2n1,0,2,2,-34,56*,-9
COc1cc2c(cc1NC(=O)C(C)Sc1nc3ccccc3n1C)oc1ccccc12 (configuration not stated),8,-2,-7,6,15,5
O=C1C2C3C=CC([C@@H]2C(=O)N1Cc1cccnc1)C31CC1 (some centres not stated),4,-9,4,5,1,1
CCC(C)[C@H](NC(=O)OC(C)(C)C)C(=O)NN=Cc1ccc2cc(OC)ccc2n1 (some centres not stated),x,x,x,x,x,-236
SMILES,A3A deaminase,Arrestin-AP2 inh,APOBEC3G inh,PolyA inh,AHR act,UCH37 DUB inh
Cc1ccc(-c2n[nH]c(=S)n2/N=C/c2cccs2)cc1,-9,-20,17,2,55*,x
COc1ccc(C(=O)Nc2cc3c4c(c2)CC(=O)N4CCC3)cc1,11,34,5,1,-2,3
COc1ccccc1/C=C/C=Nn1c(-c2ccncc2)n[nH]c1=S,x,x,x,x,x,8
COC(=O)c1ccc(-n2c(C)cc(C=NNc3nc(C)cc(=O)[nH]3)c2C)cc1,x,x,x,x,x,-21
Cc1ccc2sc(NNC(=O)c3cc(=O)c4ccccc4o3)nc2c1C,-1,21,-10,10,76*,x
CN(C)c1ccc(NC(=O)CCn2c(=S)oc3ccccc32)cc1,2,-6,-2,-5,59*,2
Cc1cc(NCc2ccccn2)n2ncc(-c3ccccc3)c2n1,-1,-7,-4,-22,74*,-70
COc1ccccc1NC(=O)c1[nH]c(C)c(C(C)=O)c1C,-4,-13,-2,-25,55*,-2
Fc1ccc(NC(=S)Nc2cccc3ccccc23)cc1F,-1,-8,5,5,74*,3
CCOc1ccc(C2NC(=O)c3ccccc3O2)cc1 (configuration not stated),-5,8,-8,-15,3,-1
CCOC(=O)C(=CN=C(N)Nc1nc2ccccc2o1)C(=O)OCC,-2,-2,-3,-6,63*,-104
O=C(NN=Cc1cc(Br)ccc1O)c1ccc(S(=O)(=O)N2CCCCC2)cc1,x,x,x,x,x,1
O=C(CC=NOCc1ccc(Cl)cc1)c1cnc(-c2ccccc2)s1,x,x,x,x,x,3
CCOc1ccc(C2C=C(c3ccccc3)Nc3ncnn32)cc1 (configuration not stated),-3,x,-4,-12,39,x
N#CCC(=O)NN=Cc1ccc(Sc2nc3ccccc3s2)o1,x,x,x,x,x,5
CCc1cc2c3c(c(=O)oc2cc1OC(C)C(=O)O)CCCC3 (configuration not stated),-6,-2,-13,2,1,-319
CN(C)/C=N/c1nc(-c2ccc3ccccc3c2)cs1,-1,4,-4,-44,5,x
Cc1ccc(CN2CCN(N=Cc3ccco3)CC2)c(C)c1,x,x,x,x,x,4
CCN(CC)c1ccc(/C=N/Nc2nc3ccccc3[nH]2)c(O)c1,-19,3,-6,3,51*,x
Cc1ccsc1C=Nn1c(-c2cccnc2)n[nH]c1=S,x,x,x,x,x,4
CC(=O)c1cn(CC(=O)Nc2ccc(C)c(C)c2)c2ccccc12,0,-5,-9,11,10,3
CCc1noc(C)c1C(=O)Nc1nc2ccc(F)cc2s1,20,0,-6,15,52*,2
CCOC(=O)/C(C#N)=C1/C=CN(C)C(C)=N1,0,2,-1,-4,0,21*
Cc1ccc(C)c(NC(=O)CCC(=O)NN=Cc2ccc[nH]2)c1,x,x,x,x,x,2
CCCC(=O)Nc1nc2ccc(OCC)cc2s1,0,0,-8,-12,20,1
SMILES,A3A deaminase,Arrestin-AP2 inh,APOBEC3G inh,PolyA inh,AHR act,UCH37 DUB inh
CCCC(=O)Oc1ccc(C2NC(=O)c3ccccc3O2)cc1 (configuration not stated),-6,52,-7,-4,56*,0
COc1ccccc1/C=C/C(=O)NC(=S)NC(C)C,4,12,2,-30,68*,-9
Clc1cccc(/C=N/Nc2nnc(Cl)c3ccccc23)c1,-3,-8,-5,-11,50*,x
COc1ccc(CCNC(=O)CC(C)=NNC(=O)c2ccc(Cl)cc2Cl)cc1OC,x,x,x,x,x,4
Cc1ccc(S(=O)(=O)NN2C(=O)/C(=C/c3ccc(C(=O)O)cc3)SC2=S)cc1,1,37,11,-9,0,21*
COc1cc(Cl)c(C)cc1NC(=O)c1ccc2c(c1)OCO2,3,32,0,19,73*,-11
Cc1ccsc1/C=N/NC(=O)c1sccc1C,-2,-6,-6,-9,48*,x
COc1cc([N+](=O)[O-])ccc1NC(=O)c1cccc(NC(=O)C(C)C)c1,0,-10,-3,10,47*,7

# Source: PubChem BioAssay
